Results reported in ChEMBL document CHEMBL1933000, “Design, synthesis and antitumor activity of 4-aminoquinazoline derivatives targeting VEGFR-2 tyrosine kinase” (Bioorg Med Chem Lett, 2012).

Assays:
HUVEC = assay: Antiproliferative activity against VEGF-stimulated HUVEC after 48 hrs by sulforhodamine B assay; conditions: Homo sapiens
HepG2 [1] = assay: Antitumor activity against human HepG2 cells xenografted in BALB/c nude mouse assessed as tumor growth inhibition at 50 mg/kg, po qd at 3 doses for 15 days; assay type: functional; conditions: HepG2, 360 h, read-out: TGI
Procedure, shortened: (§1)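 HepG2 hepatocarcinoma cells (1 × 10⁷) implanted sc in the flank of BALB/c-nu mice. Once-daily oral dosing of compound or vehicle began five days after implantation and ran 15 days at 20, 50 or 100 mg/kg. Tumor growth followed; %TGI; mean and SE, n = 8.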

[2] = Inhibition of AKT
Mus musculus [3] = assay: Toxicity in nude BALB/c mouse xenografted with human HepG2 cells assessed as weight loss at 100 mg/kg, po qd at 3 doses for 15 days; assay type: organism-based; set-up: dose 100 mg/kg, route oral; conditions: in vivo, 360 h
Procedure, shortened: (§2)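 BALB/c-nu mice bearing sc flank HepG2 xenografts received oral compound once daily for 15 days, top dose 100 mg/kg, starting five days after implantation. Animals were watched for clinically observable toxicity signs and for body weight loss; n = 8.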

Angiopoietin-1 receptor = Angiopoietin-1 receptor (Homo sapiens, UniProt Q02763); assay: Inhibition of Tie2
HepG2 [4] = assay: Antitumor activity against human HepG2 cells xenografted in BALB/c nude mouse assessed as tumor growth inhibition at 20 mg/kg, po qd at 3 doses for 15 days; assay type: functional; conditions: HepG2, 360 h, read-out: TGI; procedure, shortened: as §1
[5] = molecular target: Fibroblast growth factor receptor 1 (Homo sapiens, UniProt P11362); assay: Inhibition of FGFR1
[6] = molecular target: Vascular endothelial growth factor receptor 1 (Homo sapiens, UniProt P17948); assay: Inhibition of VEGFR1
Sequence of Vascular endothelial growth factor receptor 1 (P17948 whole entry): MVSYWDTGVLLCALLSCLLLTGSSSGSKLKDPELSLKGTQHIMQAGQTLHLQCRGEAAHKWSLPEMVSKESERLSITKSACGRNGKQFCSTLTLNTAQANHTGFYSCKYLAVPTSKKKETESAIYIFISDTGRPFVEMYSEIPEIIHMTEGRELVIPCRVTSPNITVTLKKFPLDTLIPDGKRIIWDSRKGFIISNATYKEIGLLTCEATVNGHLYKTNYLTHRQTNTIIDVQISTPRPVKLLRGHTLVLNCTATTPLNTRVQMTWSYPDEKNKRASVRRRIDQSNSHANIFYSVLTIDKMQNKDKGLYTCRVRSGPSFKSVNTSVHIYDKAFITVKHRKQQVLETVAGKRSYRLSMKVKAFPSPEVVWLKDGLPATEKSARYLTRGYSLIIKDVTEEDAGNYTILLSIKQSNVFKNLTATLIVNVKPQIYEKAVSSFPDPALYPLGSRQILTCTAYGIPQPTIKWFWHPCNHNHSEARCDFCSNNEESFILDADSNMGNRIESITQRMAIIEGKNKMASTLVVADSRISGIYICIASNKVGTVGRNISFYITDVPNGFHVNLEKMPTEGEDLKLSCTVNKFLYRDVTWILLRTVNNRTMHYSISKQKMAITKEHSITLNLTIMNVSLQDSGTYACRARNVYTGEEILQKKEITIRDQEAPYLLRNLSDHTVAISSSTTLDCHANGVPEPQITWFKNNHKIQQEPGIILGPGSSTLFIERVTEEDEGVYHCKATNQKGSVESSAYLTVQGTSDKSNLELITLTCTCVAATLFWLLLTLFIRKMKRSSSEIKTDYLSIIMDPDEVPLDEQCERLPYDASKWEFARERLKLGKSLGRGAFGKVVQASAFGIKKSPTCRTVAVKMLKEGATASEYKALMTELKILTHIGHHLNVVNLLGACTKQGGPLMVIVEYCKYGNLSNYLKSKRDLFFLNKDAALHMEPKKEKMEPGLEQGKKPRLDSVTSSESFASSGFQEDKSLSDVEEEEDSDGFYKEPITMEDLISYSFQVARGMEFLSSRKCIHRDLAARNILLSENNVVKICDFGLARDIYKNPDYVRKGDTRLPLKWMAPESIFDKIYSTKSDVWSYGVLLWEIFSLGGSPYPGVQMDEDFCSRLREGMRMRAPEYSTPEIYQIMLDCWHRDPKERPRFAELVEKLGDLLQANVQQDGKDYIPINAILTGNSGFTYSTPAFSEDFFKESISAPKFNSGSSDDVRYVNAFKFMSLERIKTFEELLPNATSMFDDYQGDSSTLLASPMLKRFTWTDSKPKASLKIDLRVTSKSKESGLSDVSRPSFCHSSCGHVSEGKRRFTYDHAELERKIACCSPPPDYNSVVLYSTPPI

[7] = molecular target: Cyclin-dependent kinase 1 (Homo sapiens, UniProt P06493); assay: Inhibition of CDK1
Sequence of Cyclin-dependent kinase 1 (P06493 whole entry): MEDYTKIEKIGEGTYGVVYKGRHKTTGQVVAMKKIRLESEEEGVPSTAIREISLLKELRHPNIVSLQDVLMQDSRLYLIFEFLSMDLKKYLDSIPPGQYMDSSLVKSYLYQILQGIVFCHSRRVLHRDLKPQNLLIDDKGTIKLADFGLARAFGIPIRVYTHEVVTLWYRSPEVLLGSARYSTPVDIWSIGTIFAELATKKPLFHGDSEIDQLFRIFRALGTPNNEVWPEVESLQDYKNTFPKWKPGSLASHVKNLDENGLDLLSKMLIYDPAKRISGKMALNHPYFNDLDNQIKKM

[8] = molecular target: Receptor tyrosine-protein kinase erbB-2 (Homo sapiens, UniProt P04626); assay: Inhibition of HER2
HepG2 [9] = assay: Antitumor activity against human HepG2 cells xenografted in BALB/c nude mouse assessed as tumor growth inhibition administered as po qd at 3 doses for 15 days; assay type: functional, organism-based; procedure, shortened: as §1
Mus musculus [10] = assay: Toxicity in nude BALB/c mouse xenografted with human HepG2 cells assessed as clinically observable signs of toxicity at 100 mg/kg, po qd at 3 doses for 15 days; assay type: organism-based; set-up: dose 100 mg/kg, route oral; conditions: in vivo, 360 h; procedure, shortened: as §2
[11] = molecular target: Vascular endothelial growth factor receptor 3 (Homo sapiens, UniProt P35916); assay: Inhibition of VEGFR3
Sequence of Vascular endothelial growth factor receptor 3 (P35916 whole entry): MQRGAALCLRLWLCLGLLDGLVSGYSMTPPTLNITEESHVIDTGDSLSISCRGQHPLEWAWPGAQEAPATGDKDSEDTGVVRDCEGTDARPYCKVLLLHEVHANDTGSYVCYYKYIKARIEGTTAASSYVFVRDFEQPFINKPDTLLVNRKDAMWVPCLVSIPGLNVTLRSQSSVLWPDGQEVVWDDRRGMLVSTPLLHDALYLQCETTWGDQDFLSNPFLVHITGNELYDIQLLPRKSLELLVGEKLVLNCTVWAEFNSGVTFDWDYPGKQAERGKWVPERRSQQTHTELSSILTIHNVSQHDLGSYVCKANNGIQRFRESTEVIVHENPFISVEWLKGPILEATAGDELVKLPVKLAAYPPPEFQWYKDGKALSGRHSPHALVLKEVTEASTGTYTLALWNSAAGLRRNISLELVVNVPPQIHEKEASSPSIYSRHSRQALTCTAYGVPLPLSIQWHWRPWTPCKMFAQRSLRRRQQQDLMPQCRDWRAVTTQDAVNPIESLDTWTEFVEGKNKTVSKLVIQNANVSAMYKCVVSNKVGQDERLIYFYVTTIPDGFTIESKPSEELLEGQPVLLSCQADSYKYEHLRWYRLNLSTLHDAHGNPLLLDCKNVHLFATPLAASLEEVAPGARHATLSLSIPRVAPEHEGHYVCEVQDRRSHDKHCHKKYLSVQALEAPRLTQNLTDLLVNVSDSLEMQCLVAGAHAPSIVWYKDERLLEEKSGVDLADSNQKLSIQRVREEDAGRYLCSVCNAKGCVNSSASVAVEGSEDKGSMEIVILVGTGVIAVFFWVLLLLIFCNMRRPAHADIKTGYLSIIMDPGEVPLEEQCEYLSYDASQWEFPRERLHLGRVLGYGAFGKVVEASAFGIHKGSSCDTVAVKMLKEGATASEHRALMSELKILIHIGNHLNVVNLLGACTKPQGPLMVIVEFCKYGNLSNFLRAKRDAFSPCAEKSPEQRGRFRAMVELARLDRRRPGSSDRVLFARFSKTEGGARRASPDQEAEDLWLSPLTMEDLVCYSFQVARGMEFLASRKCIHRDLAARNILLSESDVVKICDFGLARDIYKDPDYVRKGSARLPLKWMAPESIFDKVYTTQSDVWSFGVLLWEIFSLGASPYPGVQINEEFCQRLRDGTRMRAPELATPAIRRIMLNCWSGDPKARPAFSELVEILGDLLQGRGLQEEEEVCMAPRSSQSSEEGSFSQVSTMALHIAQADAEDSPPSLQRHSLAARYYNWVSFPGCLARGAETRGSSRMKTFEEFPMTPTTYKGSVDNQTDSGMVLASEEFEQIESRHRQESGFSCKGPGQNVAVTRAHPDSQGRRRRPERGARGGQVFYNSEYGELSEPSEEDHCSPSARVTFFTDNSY

[12] = molecular target: Platelet-derived growth factor receptor alpha (Homo sapiens, UniProt P16234); assay: Inhibition of PDGFRalpha
HepG2 [13] = assay: Antitumor activity against human HepG2 cells xenografted in BALB/c nude mouse assessed as tumor growth inhibition at 100 mg/kg, po qd at 3 doses for 15 days; assay type: functional; conditions: HepG2, 360 h, read-out: TGI; procedure, shortened: as §1
[14] = molecular target: Vascular endothelial growth factor receptor 2 (Homo sapiens, UniProt P35968); assay: Inhibition of human GST-tagged VEGFR2 intracellular domain using biotin-aminohexyl-EEEEYFELVAKKKK-NH2 as substrate after 30 mins by HTRF assay
Sequence of Vascular endothelial growth factor receptor 2 (P35968 whole entry, the tested form may be a part): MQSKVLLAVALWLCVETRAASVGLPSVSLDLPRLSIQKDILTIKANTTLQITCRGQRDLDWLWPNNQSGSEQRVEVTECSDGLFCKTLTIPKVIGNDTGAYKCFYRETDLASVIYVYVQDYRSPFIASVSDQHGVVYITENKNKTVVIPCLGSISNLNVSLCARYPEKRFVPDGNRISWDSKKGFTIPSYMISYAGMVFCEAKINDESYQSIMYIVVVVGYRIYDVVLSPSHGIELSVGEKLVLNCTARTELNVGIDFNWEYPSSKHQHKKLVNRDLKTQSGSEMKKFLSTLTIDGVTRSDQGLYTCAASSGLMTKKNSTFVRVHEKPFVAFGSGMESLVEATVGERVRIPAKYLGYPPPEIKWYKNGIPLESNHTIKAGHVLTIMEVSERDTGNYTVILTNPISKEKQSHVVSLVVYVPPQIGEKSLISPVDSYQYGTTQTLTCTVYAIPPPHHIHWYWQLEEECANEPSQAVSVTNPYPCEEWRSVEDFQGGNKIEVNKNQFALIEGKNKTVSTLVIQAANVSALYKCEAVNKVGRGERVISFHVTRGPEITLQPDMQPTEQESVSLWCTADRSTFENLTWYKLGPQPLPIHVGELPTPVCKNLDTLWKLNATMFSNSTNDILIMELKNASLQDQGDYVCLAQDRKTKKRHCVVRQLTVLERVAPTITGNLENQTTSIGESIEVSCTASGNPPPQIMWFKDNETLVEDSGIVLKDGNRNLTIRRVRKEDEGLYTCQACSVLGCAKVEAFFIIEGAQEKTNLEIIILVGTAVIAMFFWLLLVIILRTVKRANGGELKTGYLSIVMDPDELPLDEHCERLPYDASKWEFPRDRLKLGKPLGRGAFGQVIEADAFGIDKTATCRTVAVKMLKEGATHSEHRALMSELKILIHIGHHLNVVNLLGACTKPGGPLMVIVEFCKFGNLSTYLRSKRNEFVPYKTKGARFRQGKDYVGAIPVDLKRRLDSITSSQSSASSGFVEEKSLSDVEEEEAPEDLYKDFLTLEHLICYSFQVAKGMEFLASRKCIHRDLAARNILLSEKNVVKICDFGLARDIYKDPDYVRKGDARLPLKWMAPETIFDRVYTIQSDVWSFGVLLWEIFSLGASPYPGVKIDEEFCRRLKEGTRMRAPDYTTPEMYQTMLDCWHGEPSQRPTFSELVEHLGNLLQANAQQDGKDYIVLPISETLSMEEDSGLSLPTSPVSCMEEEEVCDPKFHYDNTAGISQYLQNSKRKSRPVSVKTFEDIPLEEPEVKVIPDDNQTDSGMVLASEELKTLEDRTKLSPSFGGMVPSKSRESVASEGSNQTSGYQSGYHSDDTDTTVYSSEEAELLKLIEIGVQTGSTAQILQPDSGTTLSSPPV

[15] = Lipophilicity, log P of the compound; assay type: physicochemical; conditions: octanol/water
[16] = Solubility of the compound in water; assay type: physicochemical; conditions: buffer
[17] = Dissociation constant, pKa of the compound; assay type: physicochemical

Compound: CN1CCC(COc2ccc3c(Nc4ccc(NC(=O)Nc5cccc(F)c5)c(Cl)c4)ncnc3c2)CC1
- IC50 (HUVEC): 132 nM

Compound: CN1CCC(COc2ccc3c(Nc4ccc(NC(=O)Nc5ccc(F)c(F)c5)cc4)ncnc3c2)CC1
- IC50 (HUVEC): 89 nM

Compound: CN1CCC(COc2ccc3c(Nc4ccc(NC(=O)NC5CC5)cc4)ncnc3c2)CC1
- IC50 (HUVEC): 324 nM

Compound: CN1CCC(COc2ccc3c(Nc4ccc(NC(=O)Nc5cccc(F)c5)cc4)ncnc3c2)CC1
- inhibition in vivo at 50 mg/kg (HepG2 [1]): 61.4%
- IC50 [2]: 8710 nM
- Activity (Mus musculus [3]): Non-toxic
- IC50 (Angiopoietin-1 receptor): > 10000 nM
- inhibition in vivo at 20 mg/kg (HepG2 [4]): 25.6%
- IC50 (HUVEC): 52 nM
- IC50 [5]: > 10000 nM
- IC50 [6]: 1920 nM
- IC50 [7]: 10000 nM
- IC50 [8]: > 10000 nM
- TGI (HepG2 [9]): Dose-dependent effect
- Activity (Mus musculus [10]): Non-toxic
- IC50 [11]: 9.6 nM
- IC50 [12]: 1360 nM
- inhibition in vivo at 100 mg/kg (HepG2 [13]): 83.6%
- IC50 [14]: 5.5 nM

Compound: CNC(=O)c1cc(Oc2ccc(NC(=O)Nc3ccc(Cl)c(C(F)(F)F)c3)cc2)ccn1 [SORAFENIB]
- logP [15]: 5

Compound: CN1CCC(COc2ccc3c(Nc4ccc(NC(=O)Nc5ccc(Cl)c(C(F)(F)F)c5)cc4)ncnc3c2)CC1
- IC50 (HUVEC): 92 nM

Compound: COc1cc2c(Nc3ccc(NC(=O)Nc4cccc(F)c4)cc3)ncnc2cc1OCC1CCN(C)CC1
- IC50 (HUVEC): 179 nM

Compound: COc1cc2c(Nc3ccc(Br)cc3F)ncnc2cc1OCC1CCN(C)CC1 [VANDETANIB]
- solubility [16]: soluble
- IC50 (HUVEC): 187 nM

Compound: COc1cc2c(Nc3ccc(NC(=O)Nc4cccc(F)c4)c(F)c3)ncnc2cc1OCC1CCN(C)CC1
- IC50 (HUVEC): 185 nM

Compound: Cc1ccc(NC(=O)Nc2ccc(Nc3ncnc4cc(OCC5CCN(C)CC5)ccc34)cc2)cc1Br
- IC50 (HUVEC): 196 nM

Compound: CN1CCC(COc2ccc3c(Nc4ccc(NC(=O)Nc5cccc(F)c5)c(F)c4)ncnc3c2)CC1
- IC50 (HUVEC): 67 nM

Compound: CN1CCC(COc2ccc3c(Nc4ccc(NC(=O)Nc5ccc(Br)cc5F)cc4)ncnc3c2)CC1
- IC50 (HUVEC): 233 nM

Compound: CN1CCC(COc2ccc3c(Nc4ccc(CC(=O)Nc5ccc(F)c(F)c5)cc4)ncnc3c2)CC1
- IC50 (HUVEC): 308 nM

Compound: CN1CCC(COc2ccc3c(Nc4ccc(CC(=O)Nc5ccc(Cl)c(C(F)(F)F)c5)cc4)ncnc3c2)CC1
- IC50 (HUVEC): 258 nM

Compound: CCNC(=O)Nc1ccc(Nc2ncnc3cc(OCC4CCN(C)CC4)ccc23)cc1
- IC50 (HUVEC): 587 nM

Compound: CN1CCCCC1
- pKa [17]: 8.1

Compound: CN1CCC(COc2ccc3c(Nc4ccc(CC(=O)Nc5cccc(F)c5)cc4)ncnc3c2)CC1
- IC50 (HUVEC): 237 nM
